Source: ChEMBL document CHEMBL3861960, “Leoligin, the Major Lignan from Edelweiss (Leontopodium nivale subsp. alpinum), Promotes Cholesterol Efflux from THP-1 Macrophages” (J Nat Prod, 2016)
The source made the active and inactive calls. The rule behind the calls is not given here.

How the values were obtained:
THP-1 [1] = assay: Effect on of ABCA1 protein expression in human THP1 cells at 10 uM after 24 hrs by proteome analysis relative to control; format: functional
THP-1 [2] = assay: Effect on RAB4A protein expression in human THP1 cells at 10 uM after 24 hrs by proteome analysis relative to control; format: functional
Method in brief: (§1)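 PMA-differentiated THP-1 macrophages given 10 μM compound or DMSO for 24 h, then lysed in TRIzol. Proteins reduced with DTT, alkylated with iodoacetamide, digested with trypsin (1:50 w/w) for 16 h at 30 °C. Biological replicates pooled, analysed by LC-MS/MS on an Orbitrap Velos Pro with a 4 h gradient, FDR ≤0.05. Only unique peptides used; log2 peptide ratios averaged per protein and tested by one-sample t test versus vehicle.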

THP-1 [3] = assay: Effect on MCM9 protein expression in human THP1 cells at 10 uM after 24 hrs by proteome analysis relative to control; format: functional; method in brief: as §1
THP-1 [4] = assay: Effect on P4HTM protein expression in human THP1 cells at 10 uM after 24 hrs by proteome analysis relative to control; format: functional; method in brief: as §1
THP-1 [5] = assay: Effect on PTPRC protein expression in human THP1 cells at 10 uM after 24 hrs by proteome analysis relative to control; format: functional; method in brief: as §1
THP-1 [6] = assay: Effect on OR1M1 protein expression in human THP1 cells at 10 uM after 24 hrs by proteome analysis relative to control; format: functional; method in brief: as §1
THP-1 [7] = assay: Effect on DNHD1 protein expression in human THP1 cells at 10 uM after 24 hrs by proteome analysis relative to control; format: functional; method in brief: as §1
THP-1 [8] = assay: Effect on CUL7 protein expression in human THP1 cells at 10 uM after 24 hrs by proteome analysis relative to control; format: functional; method in brief: as §1
[9] = Upregulation of ABCA1 protein expression in human THP1 cells at 10 uM after 24 hrs by Western blot method; format: functional, cell-based; settings: THP-1
Method in brief: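 THP-1 macrophages treated for 24 h with 10 μM compound, 10 μM pioglitazone or DMSO, then lysed in NP40 buffer (150 mM NaCl, 50 mM HEPES pH 7.4, 1% NP40) with protease and phosphatase inhibitors. 20 μg protein separated by SDS-PAGE and immunoblotted for ABCA1 with β-actin, ECL detection. Densitometry from four independent experiments.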

THP-1 [10] = assay: Effect on LAMP1 protein expression in human THP1 cells at 10 uM after 24 hrs by proteome analysis relative to control; format: functional; method in brief: as §1
THP-1 [11] = assay: Effect on TUSC2 protein expression in human THP1 cells at 10 uM after 24 hrs by proteome analysis relative to control; format: functional; method in brief: as §1
THP-1 [12] = assay: Effect on CYP1B1 protein expression in human THP1 cells at 10 uM after 24 hrs by proteome analysis relative to control; format: functional; method in brief: as §1
THP-1 [13] = assay: Induction of apo-A1-mediated cholesterol efflux from [3H]-cholesterol labeled human THP1 cells preincubated for 24 hrs followed by apo A1 addition measured after 6 hrs by scintillation counting method; format: functional, cell-based
Method in brief: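 Differentiated THP-1 macrophages loaded with [3H]-cholesterol for 24 h in the presence of compound, or pioglitazone 10 μM as positive control. Medium then replaced with serum-free RPMI containing compound, with or without acceptor (10 μg/mL apo A1 or 1% human plasma from fasted volunteers), for 6 h. Efflux % = extracellular/total cpm with acceptor minus without acceptor, ×100, by scintillation counting. Three independent experiments.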

THP-1 [14] = assay: Effect on DNAH9 protein expression in human THP1 cells at 10 uM after 24 hrs by proteome analysis relative to control; format: functional; method in brief: as §1
THP-1 [15] = assay: Effect on PLAUR protein expression in human THP1 cells at 10 uM after 24 hrs by proteome analysis relative to control; format: functional; method in brief: as §1
THP-1 [16] = assay: Effect on HIST2H2AC protein expression in human THP1 cells at 10 uM after 24 hrs by proteome analysis relative to control; format: functional; method in brief: as §1
THP-1 [17] = assay: Effect on TUBA1A protein expression in human THP1 cells at 10 uM after 24 hrs by proteome analysis relative to control; format: functional; method in brief: as §1
THP-1 [18] = assay: Effect on EVI2B protein expression in human THP1 cells at 10 uM after 24 hrs by proteome analysis relative to control; format: functional; method in brief: as §1
THP-1 [19] = assay: Effect on CD44 protein expression in human THP1 cells at 10 uM after 24 hrs by proteome analysis relative to control; format: functional; method in brief: as §1
[20] = Cytotoxicity against human THP1 cells assessed as decrease in cell viability at 1 to 20 uM after 24 hrs by resazurin assay; format: toxicity, cell-based; settings: thp-1, 24 h
Method in brief: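 THP-1 cells kept in RPMI-1640 with 10% heat-inactivated FBS, penicillin/streptomycin and 2 mM L-glutamine, then differentiated to macrophages with 200 nM PMA for 72 h. Exposed to compound for 24 h. Viability read by resazurin conversion as fluorescence (ex 535 nm, em 580 nm). Digitonin 50 μg/mL served as cytotoxic control. Mean ± SD of four independent experiments; one-way ANOVA with Bonferroni test against DMSO.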

THP-1 [21] = assay: Effect on PAIP2 protein expression in human THP1 cells at 10 uM after 24 hrs by proteome analysis relative to control; format: functional; method in brief: as §1
THP-1 [22] = assay: Effect on SPCS1 protein expression in human THP1 cells at 10 uM after 24 hrs by proteome analysis relative to control; format: functional; method in brief: as §1
THP-1 [23] = assay: Effect on MAGEBS protein expression in human THP1 cells at 10 uM after 24 hrs by proteome analysis relative to control; format: functional; method in brief: as §1
THP-1 [24] = assay: Effect on BHLHA15 protein expression in human THP1 cells at 10 uM after 24 hrs by proteome analysis relative to control; format: functional; method in brief: as §1
THP-1 [25] = assay: Effect on ATP13A3 protein expression in human THP1 cells at 10 uM after 24 hrs by proteome analysis relative to control; format: functional; method in brief: as §1

Compound: C/C=C(/C)C(=O)OC[C@H]1[C@@H](Cc2ccc(OC)c(OC)c2)CO[C@@H]1c1ccc(OC)c(OC)c1
- fold change (FC) (THP-1 [1]): 1.1
- fold change (FC) (THP-1 [2]): 1.9
- fold change (FC) (THP-1 [3]): 1.9
- fold change (FC) (THP-1 [4]): 0.6
- fold change (FC) (THP-1 [5]): 1.7
- fold change (FC) (THP-1 [6]): 2
- fold change (FC) (THP-1 [7]): 0.6
- fold change (FC) (THP-1 [8]): 0.6
- Activity [9]: Active
- fold change (FC) (THP-1 [10]): 1.8
- fold change (FC) (THP-1 [11]): 1.5
- fold change (FC) (THP-1 [12]): 1.6
- Activity (THP-1 [13]): Dose-dependent effect
- fold change (FC) (THP-1 [14]): 0.4
- fold change (FC) (THP-1 [15]): 1.5
- fold change (FC) (THP-1 [16]): 0.6
- fold change (FC) (THP-1 [17]): 1.5
- fold change (FC) (THP-1 [18]): 2.3
- fold change (FC) (THP-1 [19]): 1.8
- Activity [20]: Non-Toxic
- fold change (FC) (THP-1 [21]): 1.7
- fold change (FC) (THP-1 [22]): 1.6
- fold change (FC) (THP-1 [23]): 0.4
- fold change (FC) (THP-1 [24]): 0.7
- fold change (FC) (THP-1 [25]): 1.7
